Legend:
[1] = Cytotoxicity against human COLO320DM cells after 48 hrs by MTT assay; assay type: functional, cell-based; settings: COLO 320DM
How it was run: (§1)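 MTT colorimetric microculture assay in human colorectal cells, 5 × 10⁵ per well. After 48 h, cells incubated at 37 °C in 0.1% DMSO with compound. Sample removed, cells washed with PBS pH 7.4, MTT added. After 4 h, […] added and absorbance read at 595 nm. Triplicates; IC50 given as mean SD, p < 0.05 significant.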

HT-29 = test: Cytotoxicity against human HT-29 cells after 48 hrs by MTT assay; assay type: functional, cell-based; settings: HT-29, 48 h; how it was run: as §1
[2] = Prodrug activation in rat fecal material after 24 hrs; assay type: ADME, tissue-based, Feces
How it was run: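 About 1 g fresh rat feces per tube with prodrug in phosphate buffer pH 7.4, diluted with 5 ml buffer to 50 µg/ml, incubated at 37 °C. Aliquots taken over time and read by double-beam UV spectrophotometry at compound-specific wavelengths. Cumulative % release at 24 h; mean SD, n = 6.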

[3] = Prodrug activation in rat large intestine mucosa in presence of azoreductase; assay type: tissue-based
How it was run: (§2)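 Cecal content, small-intestine content, SI mucosa or LI mucosa taken from Wistar rats and suspended in cold PBS pH 7.4 as 10% (w/v) slurry. Cecal content bubbled with nitrogen. Other tissues homogenized and centrifuged to 2% w/w. All stored at −20 °C. Prodrug incubated with each preparation, azo-bond cleavage followed by UV, and % drug release determined.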

[4] = Prodrug activation in rat small intestine content in presence of azoreductase; assay type: tissue-based; how it was run: as §2
[5] = Prodrug activation in rat small intestine mucosa in presence of azoreductase; assay type: tissue-based; how it was run: as §2
[6] = Prodrug activation in rat cecum content in presence of azoreductase; assay type: tissue-based, Caecum; how it was run: as §2
[7] = Chemical stability of the compound in 0.1 N HCl solution at pH 1.2; assay type: physicochemical; settings: buffer
How it was run: (§3)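 Prodrug held in acidic buffer (pH 1.2, 0.1 N HCl) or basic buffer (pH 7.4) at 37 °C. Aliquots withdrawn at time intervals and remaining prodrug read by UV spectrophotometry at compound-specific wavelengths (306/256, 274/284 or 280/260 nm for acid/pH 7.4). Release reported as % after 24 h; mean SD, n = 6.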

[8] = Chemical stability of the compound in phosphate buffer at pH 7.4; assay type: physicochemical; how it was run: as §3
COLO 205 = test: Cytotoxicity against human COLO205 cells after 48 hrs by MTT assay; assay type: functional, cell-based; settings: COLO 205, 48 h; how it was run: as §1

For `COC(=O)CC[C@H](NC(=O)c1ccc(N(C)Cc2cnc3nc(/N=N/c4ccc(O)cc4)nc(/N=N/c4ccc(O)cc4)c3n2)cc1)C(=O)OC`, the IC50 [1] was 5.74 µM, the IC50 (HT-29) was 3.92 µM and the Drug metabolism [2] was 64%. For the same compound, the Drug metabolism [3] was 5%, the Drug metabolism [4] was 5% and the Drug metabolism [5] was 5%. The Drug metabolism [6] was 70%, the Stability [7] was “Stable” and the Stability [8] was “Stable”. It also gave an IC50 (COLO 205) of 4.13 µM.

`O=c1nc(/N=N/c2ccc(O)cc2)ccn1[C@@H]1O[C@H](CO)[C@@H](O)C1(F)F` showed an IC50 [1] of 3.72 µM, an IC50 (HT-29) of 2.61 µM and a Drug metabolism [2] of 71%. For the same compound, the Drug metabolism [3] was 5%, the Drug metabolism [4] was 5% and the Drug metabolism [5] was 5%. For the same compound, the Drug metabolism [6] was 70%, the Stability [7] was “Stable” and the Stability [8] was “Stable”. The IC50 (COLO 205) was 3.31 µM.

Compound `Nc1ccn([C@@H]2O[C@H](CO)[C@@H](O)C2(F)F)c(=O)n1` [GEMCITABINE] has an IC50 [1] of 3.92 µM, an IC50 (HT-29) of 1.95 µM and an IC50 (COLO 205) of 3.24 µM.

In the case of `CN(Cc1cnc2nc(N)nc(N)c2n1)c1ccc(C(=O)N[C@@H](CCC(=O)O)C(=O)O)cc1` [METHOTREXATE], the IC50 [1] is reported as 5.25 µM, the IC50 (HT-29) is reported as 3.45 µM and the IC50 (COLO 205) is reported as 3.27 µM.

— ChEMBL document CHEMBL2424618, “Design, synthesis and ex vivo evaluation of colon-specific azo based prodrugs of anticancer agents” (Bioorg Med Chem Lett, 2013)
